From ChEMBL document CHEMBL1147142, “Novel 3-O-glycosyl-3-demethylthiocolchicines as ligands for glycine and gamma-aminobutyric acid receptors” (J Med Chem, 2007)
pIC50: −log10 of the molar value.

How the values were obtained:
Format in all cases: cell membranes, Membrane
[1] = Displacement of [3H]strychnine from glycine receptor in rat spinal cord synaptosomal membranes
Summary of the method: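 Rat spinal cord synaptosomal membranes (stored at -80 °C, used within 2 weeks; 0.2-0.4 mg protein per 1.2 mL) incubated 10 min at 4 °C with 2 nM [3H]strychnine plus increasing concentrations of competitor in 50 mM sodium-potassium phosphate, pH 7.1. Rapid glass-fiber filtration, 0.15 M NaCl rinse. Nonspecific binding with 0.1 mM unlabeled strychnine. Triplicate points; IC50 from mean of three independent curves.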

[2] = Displacement of [3H]muscimol from GABAA receptor in Sprague-Dawley rat spinal cord brainstem membranes
[3] = Displacement of [3H]muscimol from GABAA receptor in Sprague-Dawley rat cerebral cortex membranes

Row | SMILES | pIC50 [1] | pIC50 [2] | pIC50 [3]
1 | COc1c(O[C@@H]2O[C@H](CI)[C@@H](O)[C@H](O)[C@H]2O)cc2c(c1OC)-c1ccc(SC)c(=O)cc1[C@@H](NC(C)=O)CC2 | < 4.00 | 5.10 | 4.76
2 | COc1c(O[C@@H]2O[C@H](C)[C@@H](O)[C@H](O)[C@H]2O)cc2c(c1OC)-c1ccc(SC)c(=O)cc1[C@@H](NC(C)=O)CC2 | 5.72 | 5.46 | 5.21
3 | COc1c(O[C@@H]2O[C@H](CF)[C@@H](O)[C@H](O)[C@H]2O)cc2c(c1OC)-c1ccc(SC)c(=O)cc1[C@@H](NC(C)=O)CC2 | 5.89 | 5.70 | 5.42
4 | COc1c(O[C@@H]2O[C@H](CN=[N+]=[N-])[C@@H](O)[C@H](O)[C@H]2O)cc2c(c1OC)-c1ccc(SC)c(=O)cc1[C@@H](NC(C)=O)CC2 | 5.37 | 5.09 | 5.11
5 | NCC(=O)O [GLYCINE] | 4.80 | – | –
6 | O=C1C[C@@H]2OCC=C3CN4CC[C@]56c7ccccc7N1[C@H]5[C@H]2[C@H]3C[C@H]46 [STRYCHNINE] | 7.85 | – | –
7 | COc1c(O[C@@H]2O[C@H](CO)[C@@H](O)[C@H](O)[C@H]2O)cc2c(c1OC)-c1ccc(SC)c(=O)cc1[C@@H](NC(C)=O)CC2 [THIOCOLCHICOSIDE] | 5.82 | 5.72 | 5.47
